Data as given in ChEMBL document CHEMBL4368863, “Evaluation of novel N'-(3-hydroxybenzoyl)-2-oxo-2H-chromene-3-carbohydrazide derivatives as potential HIV-1 integrase inhibitors” (Medchemcomm, 2019).

Legend:
[1] = molecular target: Human immunodeficiency virus type 1 integrase (Human immunodeficiency virus 1, UniProt Q7ZJM1); assay: Inhibition of HIV1 subtype C recombinant integrase strand transfer activity preincubated for 45 mins with double-stranded biotinylated donor DNA followed by addition of double stranded FITC-labelled target DNA and measured after 60 mins relative to control
Sequence of Human immunodeficiency virus type 1 integrase (Q7ZJM1 whole entry): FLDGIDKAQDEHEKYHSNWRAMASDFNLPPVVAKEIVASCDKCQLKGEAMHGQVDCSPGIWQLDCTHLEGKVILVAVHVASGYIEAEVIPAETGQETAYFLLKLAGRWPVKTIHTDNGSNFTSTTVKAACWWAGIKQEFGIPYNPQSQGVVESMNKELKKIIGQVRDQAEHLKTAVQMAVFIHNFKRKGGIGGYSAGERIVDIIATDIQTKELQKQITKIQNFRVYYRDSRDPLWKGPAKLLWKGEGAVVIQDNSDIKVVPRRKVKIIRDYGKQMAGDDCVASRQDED

[2] = Cytotoxicity against human HeLa cells assessed as cell viability at 25 uM after 48 hrs by resazurin dye-based fluorescence assay; details: read-out: Activity
Summary of the method: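 HeLa cells seeded at 6.7 × 10^4 per well in DMEM with 10% foetal bovine serum and penicillin/streptomycin/amphotericin B. Grown 24 h at 37 °C, 5% CO2, then exposed to compound at 25 μM final for 48 h. Resazurin added and fluorescence read (Ex 560/Em 590 nm) after 2–4 h more. Viability expressed as % of no-compound control wells.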

Row | Compound | IC50 [1] [nM] | viability at 48 h, 25 µM [2] [%]
1 | COc1ccc(O)c(C(=O)NNC(=O)c2cc3cc(Br)ccc3oc2=O)c1 | 163 | > 70
2 | COc1cccc(C(=O)NNC(=O)c2cc3cc(Br)ccc3oc2=O)c1O | – | > 70
3 | COc1ccc(O)c(C(=O)NNC(=O)c2cc3ccccc3oc2=O)c1 | 5800 | > 70
4 | O=C(NNC(=O)c1cc2ccccc2oc1=O)c1ccccc1O | 70 | > 70
5 | CCOc1cccc2cc(C(=O)NNC(=O)c3cccc(OC)c3O)c(=O)oc12 | – | > 70
6 | COc1cccc(C(=O)NNC(=O)c2cc3cc(Cl)ccc3oc2=O)c1O | – | > 70
7 | COc1cccc(C(=O)NNC(=O)c2cc3cccc(OC)c3oc2=O)c1O | – | > 70
8 | O=C(NNC(=O)c1cc2cc(Br)ccc2oc1=O)c1ccccc1O | 14 | > 70
9 | COc1cccc(C(=O)NNC(=O)c2cc3ccccc3oc2=O)c1O | – | > 70

Now from value to compound, other results behind:

Row | IC50 [1] [nM] | Compound | viability at 48 h, 25 µM [2] [%]
10 | 901 | COc1ccc(O)c(C(=O)NNC(=O)c2cc3cccc(OC)c3oc2=O)c1 | > 70
11 | 175 | O=C(NNC(=O)c1cc2cc(Br)ccc2oc1=O)c1cc(Cl)ccc1O | > 70
12 | 23 | COc1cccc2cc(C(=O)NNC(=O)c3cc(Cl)ccc3O)c(=O)oc12 | > 70
13 | 592 | CCOc1cccc2cc(C(=O)NNC(=O)c3cc(OC)ccc3O)c(=O)oc12 | > 70
14 | 13 | O=C(NNC(=O)c1cc2cc(Cl)ccc2oc1=O)c1ccccc1O | > 70
15 | 31 | CCOc1cccc2cc(C(=O)NNC(=O)c3cc(Cl)ccc3O)c(=O)oc12 | > 70
16 | 104 | CCOc1cccc2cc(C(=O)NNC(=O)c3ccccc3O)c(=O)oc12 | > 70
17 | 33 | O=C(NNC(=O)c1cc2ccccc2oc1=O)c1cc(Cl)ccc1O | > 70
18 | 605 | COc1ccc(O)c(C(=O)NNC(=O)c2cc3cc(Cl)ccc3oc2=O)c1 | > 70
19 | 41 | O=C(NNC(=O)c1cc2cc(Cl)ccc2oc1=O)c1cc(Cl)ccc1O | > 70
20 | 47 | COc1cccc2cc(C(=O)NNC(=O)c3ccccc3O)c(=O)oc12 | > 70
